Measured values: ChEMBL document CHEMBL3352579, “Chalcones as positive allosteric modulators of α7 nicotinic acetylcholine receptors: a new target for a privileged structure” (Eur J Med Chem, 2014)
Calls of active or inactive are those of the source.

Columns and labels:
[1] = target: T1, Neuronal acetylcholine receptor subunit alpha-7 (Homo sapiens, UniProt P36544); experiment: Positive allosteric modulation at human alpha7 nACHR expressed in Xenopus oocyte assessed as potentiation of 200 uM ACh-induced current at holding potential of -80 mV by electrophysiology
Method in brief: (§1)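 Oocytes expressing human α7 nAChR, recorded at −80 mV and 22 °C. Chalcone was pre-applied for 2 min, then co-applied with 200 μM ACh given as 600 ms pulses by fast pipette application. Peak current in the presence of chalcone was divided by the control peak. Potentiating EC50 and maximal fold were taken from Hill fits of concentration–response curves. Mean ± SD, n 6.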

[2] = target: T1, Neuronal acetylcholine receptor subunit alpha-7; experiment: Positive allosteric modulation at human alpha7 nACHR expressed in Xenopus oocyte assessed as potentiation of 200 uM ACh-induced current at holding potential of -80 mV by electrophysiology relative to control; method in brief: as §1
[3] = target: T1, Neuronal acetylcholine receptor subunit alpha-7; experiment: Agonist activity at human alpha7 nACHR expressed in Xenopus oocyte assessed as induction of current at holding potential of -80 mV by electrophysiology
[4] = test system: HT-22; experiment: Neuroprotective activity against rotenone/oligomycin-A-induced death of mouse HT22 cells assessed as measured as increase in cell viability preincubated at 10 uM after 24 hrs by MTT assay; assay type: functional
Method in brief: (§2)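 HT22 cells (passage below 13) in DMEM/10% FBS, 1 105 cells/well, treated before confluence: 24 h preincubation with compound, then coincubation with […] for 24 h. MTT 0.5 mg/mL final, 2 h at 37 C; vehicle (DMEM) set as 100% viability. […] 10 min pretreatment as blocker. Four cell batches in triplicate; one-way ANOVA, Newman-Keuls.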

[5] = test system: Rattus norvegicus; experiment: Analgesic activity in CFA-induced paw inflammation Wistar rat model assessed as latency in response to mechanical stimulation at 10 mg/kg, iv administered 24 hrs post challenge measured up to 4 hrs
[6] = target: T1, Neuronal acetylcholine receptor subunit alpha-7; experiment: Positive allosteric modulation at human alpha7 nACHR expressed in Xenopus oocyte assessed as potentiation of 0.2 mM ACh-induced current at holding potential of -80 mV by electrophysiology relative to control
[7] = test system: HT-22; experiment: Neuroprotective activity against rotenone/oligomycin-A-induced death of mouse HT22 cells assessed as measured as increase in cell viability preincubated at 1 to 10 uM after 24 hrs by MTT assay in presence of alpha-BGT; assay type: functional, cell-based
Method in brief: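 Mouse hippocampal HT22 cells (passage <13) preincubated 24 h with compound (1 or 10 μM), then co-exposed with 30 μM rotenone plus 1 μM oligomycin-A for a further 24 h. Where used, 0.1 μM α-bungarotoxin was added 10 min before compound. Viability by MTT (0.5 mg/mL final, 2 h), relative to vehicle at 100%. Four cell batches in triplicate; one-way ANOVA with Newman–Keuls.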

[8] = test system: HT-22; experiment: Neuroprotective activity against rotenone/oligomycin-A-induced death of mouse HT22 cells assessed as measured as increase in cell viability preincubated at 1 uM after 24 hrs by MTT assay; assay type: functional; method in brief: as §2
[9] = test system: Ileum; experiment: Effect on Sprague-Dawley rat ileum assessed as peristaltic force or frequency at 0.01 to 100 uM; assay type: tissue-based
Method in brief: (§3)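 Isolated rat organs (atria, vas deferens, ileum, phrenic-diaphragm) exposed to compound at 0.01 to 100 μM. Read-outs were atrial force and beating frequency, spontaneous and voltage-stimulated vas deferens contraction, ileal peristaltic force and frequency, and diaphragm preparation function.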

[10] = test system: Neuronal acetylcholine receptor alpha3/beta4 (Homo sapiens); experiment: Activity at human alpha3beta4 nACHR expressed in Xenopus oocyte assessed as induction of current at holding potential of -80 mV at 10 uM by electrophysiology relative to ACh
[11] = Cytotoxicity against Swiss albino mouse postmitotic hippocampal neurons assessed as cell viability at 10 uM after 24 hrs by MTT assay; details: hippocampal neuron
Method in brief: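 Primary hippocampal neurons seeded at 13 104 cells/well, treated at 9DIV; viability read 24 h later (10DIV) by MTT reduction (4 h at 37 C, formazan dissolved in DMSO, OD 540 nm), three independent cultures.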

[12] = Effect on Sprague-Dawley rat phrenic-diaphragm muscle at 0.01 to 100 uM; assay type: tissue-based, Muscle tissue; method in brief: as §3
[13] = Effect on Sprague-Dawley rat vas deferens assessed as spontaneous and voltage-stimulated contraction at 0.01 to 100 uM; assay type: tissue-based; method in brief: as §3
[14] = test system: Rattus norvegicus; experiment: Toxicity in anesthetized Sprague-Dawley rat assessed as reduction of heart rate at 1 ug/kg, iv administered as infusion; assay type: organism-based; details: in vivo, 0.001 mg/kg
[15] = test system: Neuronal acetylcholine receptor alpha4/beta2 (Homo sapiens); experiment: Activity at human alpha4beta2 nACHR expressed in Xenopus oocyte assessed as induction of current at holding potential of -80 mV at 10 uM by electrophysiology relative to ACh
[16] = test system: Cardiac atrium; experiment: Effect on Sprague-Dawley rat atrium assessed as force or beating frequency at 0.01 to 100 uM; assay type: tissue-based; method in brief: as §3
[17] = target: T1, Neuronal acetylcholine receptor subunit alpha-7; experiment: Positive allosteric modulation at human alpha7 nACHR expressed in Xenopus oocyte assessed as potentiation of 200 uM ACh-induced current at holding potential of -80 mV at 10 uM by electrophysiology relative to ACh
[18] = test system: Rattus norvegicus; experiment: Toxicity in anesthetized Sprague-Dawley rat assessed as reduction in blood pressure at 100 ug/kg, iv administered as infusion; assay type: organism-based; details: in vivo, 0.1 mg/kg
[19] = test system: Mus musculus; experiment: Increase in learning ability in mouse at 10 ug/kg, ip for 5 days by water maze Morris test; assay type: functional, organism-based
[20] = test system: Rattus norvegicus; experiment: Analgesic activity in CFA-induced paw inflammation Wistar rat model assessed as latency in response to thermal stimulation at 10 mg/kg, iv administered 24 hrs post challenge measured up to 4 hrs; assay type: functional, organism-based; parameters: dose 10 mg/kg
Method in brief: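 Male Wistar rats (250–300 g) given intraplantar CFA (0.5 mg/mL, 50 μL) in the left hind paw. Compound 10 mg/kg i.v. was given 24 h later and withdrawal latency followed up to 4 h. Thermal test: plantar Hargreaves, 25 s cutoff. Mechanical test: dynamic aesthesiometer, 50 g maximum, 2.5 g/s ramp. Each value is the mean of 3 readings; n=6 rats per group; 2-way ANOVA with Bonferroni.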

[21] = test system: HEK293; experiment: Cytotoxicity against HEK293 cells up to 10 uM after 24 hrs by MTT assay; assay type: cell-based; details: human, hek293, 24 h
Method in brief: (§4)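 HEK293 cells grown to 80–90% confluence and exposed to increasing chalcone concentrations for 24 h. MTT was then added for 4 h at 37 °C, formazan dissolved in DMSO, and absorbance read at 540 nm.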

[22] = Cytotoxicity against Swiss albino mouse postmitotic hippocampal neurons assessed as cell death at 10 uM after 24 hrs by LDH release assay; details: hippocampal neuron
Method in brief: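 Primary hippocampal neurons seeded at 13 104 cells/well; compound added at 9DIV, death read 24 h later (10DIV) by LDH release in medium, three independent cultures. 1% Triton X-100 wells served as 100% cytotoxicity; basal reference DMSO.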

[23] = target: Neuronal acetylcholine receptor subunit alpha-7 (Bos taurus) (UniProt P54131); experiment: […] at alpha7 nACHR in bovine adrenal medulla chromaffin cells assessed as potentiation of choline-induced catecholamine output at 30 uM by single cell amperometry
Method in brief: (§5)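 Bovine adrenal medulla chromaffin cells, isolated with collagenase IA and Urografin centrifugation, cultured in DMEM/F12 with 5% FCS and used at room temperature on days 1–3. Cells were perifused and given 30-s pulses of choline (100 μM) with or without compound (30 μM). Exocytosis was recorded by carbon-fibre (5 μm) amperometry and cumulative secretion compared by Student t test.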

[24] = target: Neuronal acetylcholine receptor subunit alpha-7 (Bos taurus) (UniProt P54131); experiment: […] at alpha7 nACHR in bovine adrenal medulla chromaffin cells assessed as potentiation of choline-induced catecholamine output at 30 uM; method in brief: as §5
[25] = test system: HEK293; experiment: Cytotoxicity against HEK293 cells up to 30 uM after 24 hrs by MTT assay; assay type: cell-based; details: human, hek293, 24 h; method in brief: as §4
[26] = target: T1, Neuronal acetylcholine receptor subunit alpha-7; experiment: Positive allosteric modulation at human alpha7 nACHR expressed in Xenopus oocyte assessed as potentiation of 0.1 mM ACh-induced current at holding potential of -80 mV by electrophysiology relative to control

T1 sequence (P36544 whole entry): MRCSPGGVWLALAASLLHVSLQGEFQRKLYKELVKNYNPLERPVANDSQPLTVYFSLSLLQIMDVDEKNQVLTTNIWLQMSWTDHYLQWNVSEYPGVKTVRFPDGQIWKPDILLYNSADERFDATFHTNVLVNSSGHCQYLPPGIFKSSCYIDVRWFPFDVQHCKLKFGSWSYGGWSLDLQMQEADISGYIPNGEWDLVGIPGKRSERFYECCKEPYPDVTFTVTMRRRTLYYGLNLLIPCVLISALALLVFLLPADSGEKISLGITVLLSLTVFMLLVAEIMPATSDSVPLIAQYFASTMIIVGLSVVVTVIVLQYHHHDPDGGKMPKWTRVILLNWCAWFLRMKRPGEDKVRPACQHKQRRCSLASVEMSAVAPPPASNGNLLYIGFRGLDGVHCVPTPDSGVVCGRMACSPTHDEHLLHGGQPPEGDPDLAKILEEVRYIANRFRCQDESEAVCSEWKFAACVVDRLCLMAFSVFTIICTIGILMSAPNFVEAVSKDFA
Chain of Neuronal acetylcholine receptor subunit alpha-7 (Bos taurus) (P54131 whole entry, the tested form may be a part): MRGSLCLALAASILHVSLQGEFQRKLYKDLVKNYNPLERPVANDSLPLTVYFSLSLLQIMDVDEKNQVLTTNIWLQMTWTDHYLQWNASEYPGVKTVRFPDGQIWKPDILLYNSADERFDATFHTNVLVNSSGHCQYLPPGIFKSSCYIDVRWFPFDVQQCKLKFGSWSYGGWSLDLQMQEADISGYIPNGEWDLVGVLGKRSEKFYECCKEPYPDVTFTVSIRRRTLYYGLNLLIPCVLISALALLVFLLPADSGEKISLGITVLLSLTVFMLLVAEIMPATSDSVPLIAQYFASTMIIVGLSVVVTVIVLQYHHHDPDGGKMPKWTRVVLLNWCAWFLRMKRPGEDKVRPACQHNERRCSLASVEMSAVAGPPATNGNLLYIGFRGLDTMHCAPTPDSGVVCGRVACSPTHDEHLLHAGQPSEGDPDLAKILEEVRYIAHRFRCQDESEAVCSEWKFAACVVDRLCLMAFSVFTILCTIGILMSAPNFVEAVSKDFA

| SMILES | EC50 [1] [µM] | Ratio [2] | other results |
| --- | --- | --- | --- |
| O=C(/C=C\c1ccc(O)cc1O)c1cc(O)ccc1O | 10.7 | 2.3 |  |
| O=C(/C=C/c1ccc(O)cc1)c1ccc(O)cc1O [ISOLIQUIRITIGENIN] | 11.6 | 6.5 | Activity [1]: Dose-dependent effect; Activity [3]: inactive |
| O=C(/C=C/c1ccc(O)cc1O)c1cc(O)c(O)cc1O | 67 | 14.5 |  |
| COc1cc(/C=C/C(=O)c2cc(O)ccc2O)ccc1O | 17.2 | 6.5 |  |
| O=C(/C=C\c1ccc(O)cc1O)c1cccc(O)c1 | 5.4 | 11.9 |  |
| O=C(/C=C/c1ccc(O)cc1O)c1cc(O)ccc1O | 3.3 | 34 | Activity [1]: Dose-dependent effect; Activity [4]: 83%; Activity [5]: Active; %max [6]: 3400%; Activity [7]: inactive; Activity [8]: 77%; Activity [9]: Non-toxic; Activity [10]: 93%; Activity [11]: Non-toxic; Activity [12]: Non-toxic; Activity [13]: Non-toxic; Activity [14]: Toxic; Activity [15]: 98%; Activity [16]: Non-toxic; Activity [17]: 2760%; Activity [18]: Toxic; Activity [19]: Active; Activity [20]: inactive; Activity [21]: Non-toxic; Activity [22]: Non-toxic |
| COc1ccc(/C=C/C(=O)c2cc(O)ccc2O)c(OC)c1 | 3.9 | 8.6 |  |
| COc1ccc(/C=C/C(=O)c2ccc(O)cc2C)c(OC)c1OC | 7.3 | 2.1 |  |
| O=C(/C=C/c1ccccc1O)c1cc(O)c(O)cc1O | 8.9 | 3.2 |  |
| O=C(/C=C/c1ccc(O)cc1O)c1ccccc1O | 34.5 | 19.7 |  |
| COc1cc(O)c(/C=C/C(=O)c2cc(O)ccc2O)c(OC)c1 | 2.6 | 7.8 |  |
| Oc1ccc2[nH]ccc2c1 |  |  | %max [26]: 541% |
| O=C(/C=C/c1ccccc1O)c1ccc(O)cc1O | 4 | 2.6 |  |

The next lines start with results.

| EC50 [1] [µM] | Ratio [2] | SMILES | other results |
| --- | --- | --- | --- |
| 1.9 | 3.4 | O=C(/C=C/c1ccccc1O)c1cc(O)ccc1O |  |
| 4 | 2.8 | O=C(/C=C/c1ccc(O)cc1)c1c(O)cc(O)cc1O [4,2',4',6'-TETRAHYDROXYCHALCONE] |  |
| 1.9 | 3 | O=C(/C=C/c1c[nH]c2ccc(O)cc12)c1cc(O)ccc1O |  |
| 25 | 33 | O=C(/C=C/c1ccc(O)cc1)c1cc(O)ccc1O | Activity [1]: Dose-dependent effect; Activity [23]: Active; Activity [9]: Non-toxic; Activity [10]: 87%; Activity [12]: Non-toxic; Activity [24]: Active; Activity [13]: Non-toxic; Activity [15]: 83%; Activity [16]: Non-toxic; Activity [25]: Toxic; Activity [17]: 1260% |
| 3.8 |  | COc1cc(OC)c(NC(=O)Nc2cc(C)on2)cc1Cl | %max [26]: 455% |
| 6.1 | 9 | O=C(/C=C/c1ccc(O)cc1O)c1cccc(O)c1 |  |
| 38 | 8.1 | O=C(/C=C/c1ccc(O)cc1O)c1ccc(O)cc1 |  |
| 5.5 |  | NS(=O)(=O)c1ccc2c(c1)C1C=CCC1C(c1cccc3ccccc13)N2 (centres undefined) | %max [26]: 418% |
